Positions count from the first letter of the chain named.
How the values were obtained:
human 5-HT3A receptor = target: T1, human 5-HT3A receptor (Homo sapiens, UniProt P46098); assay type: cell-based
T1 sequence (P46098 24-478): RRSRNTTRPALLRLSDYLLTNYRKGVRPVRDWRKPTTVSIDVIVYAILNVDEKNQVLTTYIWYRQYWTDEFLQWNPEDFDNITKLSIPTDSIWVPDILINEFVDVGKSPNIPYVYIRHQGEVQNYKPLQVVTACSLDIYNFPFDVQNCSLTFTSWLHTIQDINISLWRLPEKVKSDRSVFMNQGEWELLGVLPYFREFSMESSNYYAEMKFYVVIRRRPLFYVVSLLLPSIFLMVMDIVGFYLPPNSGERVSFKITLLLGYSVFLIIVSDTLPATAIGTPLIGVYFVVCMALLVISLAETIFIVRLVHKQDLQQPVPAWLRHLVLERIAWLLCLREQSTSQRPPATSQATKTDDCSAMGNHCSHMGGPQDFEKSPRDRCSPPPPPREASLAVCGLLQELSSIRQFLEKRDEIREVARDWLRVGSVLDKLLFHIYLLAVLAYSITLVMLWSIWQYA
In short: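 Human 5-HT3A receptors (wild-type or point mutant made by site-directed mutagenesis) transfected into HEK-293 cells. Cells recorded 2 d later, trypsin/EDTA-treated 2 h before, lifted, superfused with HEPES-buffered saline (pH 7.4). Whole-cell, CsCl pipette, −60 mV, 20–22°C. 5-HT 30 μM pulses before, during and after continuous 5 min test compound (0.1 μM) incubation; 5–7 cells, mean ± SE.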

[1] = test system: native GlyRs in cultured spinal neurons; experiment: Whole-cell patch-clamp of Gly-activated current; assay type: cell-based, rat; conditions: for average percent potentiation of IGly: concentration-response (Fig. 1E), EC2 Gly
In short: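 Spinal cords from postnatal day 0 rats, papain-dissociated (20 U/ml, 37°C, 40 min). Plated at 300,000 cells/ml on poly-d-lysine in MEM/10% FBS, cultured ≥10 d, washed 30 min in external solution. Whole-cell, −60 mV, 20–22°C.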

CB2 receptors = conditions: read-out: binding affinity (Ki) for CB2 receptors; ref Pertwee, 2000; cited from earlier work
[2] = target: T2, S296A mutant human α1 GlyR (Homo sapiens, UniProt P23415, S324A); experiment: cell-based; assay type: cell-based; conditions: S296A α1
T2 sequence (P23415 29-457 S324A): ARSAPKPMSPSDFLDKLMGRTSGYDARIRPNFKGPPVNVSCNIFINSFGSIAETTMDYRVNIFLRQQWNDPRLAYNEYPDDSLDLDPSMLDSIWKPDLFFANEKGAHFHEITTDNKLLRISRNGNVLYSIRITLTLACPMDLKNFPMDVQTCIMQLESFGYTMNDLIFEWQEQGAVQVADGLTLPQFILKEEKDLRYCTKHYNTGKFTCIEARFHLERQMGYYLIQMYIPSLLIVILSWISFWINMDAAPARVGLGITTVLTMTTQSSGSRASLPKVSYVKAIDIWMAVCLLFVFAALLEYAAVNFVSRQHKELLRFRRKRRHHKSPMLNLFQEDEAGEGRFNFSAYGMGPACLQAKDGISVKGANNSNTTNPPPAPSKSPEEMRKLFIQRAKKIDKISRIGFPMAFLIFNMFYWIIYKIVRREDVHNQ

A303S mutant rat α2 GlyR = target: T3, A303S mutant rat α2 GlyR (Rattus norvegicus, UniProt P22771, A330S); experiment: Whole-cell patch-clamp of IGly in HEK-293 cells expressing A303S mutant α2 GlyRs; assay type: cell-based; conditions: 10 μM AEA, 5 min sustained, EC2 Gly (20 μM)
T3 sequence (P22771 28-452 A330S): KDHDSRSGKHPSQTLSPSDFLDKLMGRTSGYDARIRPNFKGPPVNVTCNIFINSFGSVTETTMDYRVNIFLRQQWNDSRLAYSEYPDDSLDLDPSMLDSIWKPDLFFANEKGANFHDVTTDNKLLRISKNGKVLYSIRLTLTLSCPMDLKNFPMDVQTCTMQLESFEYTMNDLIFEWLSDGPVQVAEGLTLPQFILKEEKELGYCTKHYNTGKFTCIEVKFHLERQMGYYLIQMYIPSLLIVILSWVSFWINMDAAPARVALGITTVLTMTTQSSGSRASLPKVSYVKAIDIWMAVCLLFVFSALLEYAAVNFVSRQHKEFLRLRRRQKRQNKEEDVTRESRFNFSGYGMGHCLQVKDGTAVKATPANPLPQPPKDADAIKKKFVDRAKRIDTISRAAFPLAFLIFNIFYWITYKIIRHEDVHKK

human α1 GlyR = target: T4, human α1 GlyR (Homo sapiens, UniProt P23415); experiment: cell-based; assay type: cell-based; conditions: for average percent potentiation of IGly: concentration-response (Fig. 1E)
T4 sequence (P23415 29-457): T2 sequence (P23415 29-457 S324A) with A296S

SMILES: CCCCC/C=C\C/C=C\C/C=C\C/C=C\CCCC(=O)NCCO [AEA, anandamide]
- effect on 5-HT-activated current (human 5-HT3A receptor; 0.1 μM AEA for 5 min, 5-HT 30 μM, wild-type): gradually developing inhibition
- time to maximal inhibition of I5-HT (human 5-HT3A receptor; continuous exposure to 0.1 μM AEA): 5 min
- time to maximal potentiation of IGly ([1]; 1 μM AEA sustained application): 5 min
- average percentage potentiation of IGly ([1]; 1 μM AEA, 5 min sustained application, EC2 Gly (Fig. 1C)): 86 ± 24%
- percentage potentiation of IGly, initial value ([1]; 1 μM AEA, after 1 min of AEA exposure, neurons): 6 ± 6%
- average percent potentiation of IGly ([1]; 1 μM AEA): 79 ± 19%
- average percent potentiation of IGly ([1]; 3 μM AEA): 236 ± 52%
- average percent potentiation of IGly ([1]; 10 μM AEA): 636 ± 87%
- average percent potentiation of IGly ([1]; 30 μM AEA): 800 ± 71%
- Ki (CB2 receptors): 0.279 to 1.94 µM
- AEA-induced potentiation of IGly, simultaneous application ([2]; 10 μM AEA simultaneously applied only with Gly): 99 ± 20%
- AEA-induced potentiation of IGly ([2]; 10 μM AEA, 5 min sustained, EC2 Gly (10 μM)): 131 ± 41%
- AEA-induced potentiation of IGly (A303S mutant rat α2 GlyR): 580 ± 110%
- EC50 (human α1 GlyR): 4.2 ± 1.95 µM
- time to maximal potentiation of IGly (human α1 GlyR; 1 μM AEA sustained application, α1 homomeric): 5 min
- average percentage potentiation of IGly (human α1 GlyR; 1 μM AEA, 5 min sustained application, EC2 Gly, α1 (Fig. 1C)): 97 ± 16%
- percentage potentiation of IGly, initial value (human α1 GlyR; 1 μM AEA, after 1 min of AEA exposure, HEK-293 cells): 3 ± 1%
- average percent potentiation of IGly (human α1 GlyR; 1 μM AEA, EC2 Gly): 91 ± 9%
- average percent potentiation of IGly (human α1 GlyR; 3 μM AEA, EC2 Gly): 311 ± 86%
- AEA-induced potentiation of IGly, simultaneous application (human α1 GlyR; 10 μM AEA simultaneously applied only with Gly, wild-type α1): 108 ± 15%
- average percentage potentiation of IGly (human α1 GlyR; 10 μM AEA, Gly 30 μM): 102 ± 49%
- average percentage potentiation of IGly (human α1 GlyR; 10 μM AEA, Gly 100 μM): 24 ± 6%
- average percent potentiation of IGly (human α1 GlyR; 10 μM AEA, Gly 10 μM): 712 ± 96%
- average percent potentiation of IGly (human α1 GlyR; 30 μM AEA, EC2 Gly): 824 ± 278%
- maximal potentiation of α1 GlyRs (human α1 GlyR; AEA applied continuously for 5 min with intermittent Gly): 700–800%
- direct activation of current by AEA alone (human α1 GlyR; even at high concentrations (> 30 μM), no Gly, cell type not specified): did not trigger detectable current

Source: article PMC3334839 (The Journal of Neuroscience, 2012)
